In brackets after ≈: the same amount, converted by molar mass.
Experiments:
Format in all cases: functional
[1] = system: Aspergillus flavus; test: Antimicrobial activity against Aspergillus flavus after 72 to 96 hrs by twofold serial dilution method
Summary of the method: (§1)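 Twofold serial broth dilution in Sabouraud dextrose broth at pH 5.6. Spores came from 1–7-day Sabouraud agar slants, final inoculum 1.1–1.5 × 10² cfu/mL. Compound stocks were 1 mg/mL in DMSO, diluted 1:5 into seeded broth, then six serial dilutions. Incubation was 28 ± 1 °C for 72–96 h, with growth and solvent controls. MIC was read visually; amphotericin B was the standard.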

[2] = system: Salmonella enterica subsp. enterica serovar Typhi str. CT18; test: Antimicrobial activity against Salmonella typhi after 24 hrs by twofold serial dilution method
Summary of the method: (§2)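 Twofold serial broth dilution in nutrient broth at pH 7.4 ± 0.2. Compound stocks were 1 mg/mL in DMSO, diluted 1:5 into seeded broth, then six serial dilutions. Inocula came from 24 h nutrient-agar cultures, final 10⁵ cfu/mL. Incubation was 37 ± 1 °C for 24 h, with growth and solvent controls. MIC was read visually; ciprofloxacin was the standard.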

[3] = system: Rattus norvegicus; test: Antipyretic activity against brewer's yeast-induced hyperthermia in Wistar rat assessed as change in rectal temperature at 30 mg/kg, po after 60 mins
Summary of the method: (§3)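 Wistar rats of both sexes, 200–250 g, received brewer's yeast in normal saline sc. Rectal temperature was taken with a digital thermometer (precision 0.1 °C). At 18 h, rats whose temperature had risen 0.3–0.5 °C were selected. Test compounds (30 or 60 mg/kg) or indomethacin (5 mg/kg) were given orally in 1% CMC; controls received vehicle only. Temperature was measured at 30, 60, 90, 120 and 150 min, mean ± SEM.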

[4] = system: Rattus norvegicus; test: Antipyretic activity against brewer's yeast-induced hyperthermia in Wistar rat assessed as change in rectal temperature at 30 mg/kg, po after 90 mins; summary of the method: as §3
[5] = system: Rattus norvegicus; test: Antipyretic activity against brewer's yeast-induced hyperthermia in Wistar rat assessed as change in rectal temperature at 30 mg/kg, po after 120 mins; summary of the method: as §3
[6] = system: Mus musculus; test: Analgesic activity in albino mouse assessed as inhibition of acetic acid-induced writhing response at 30 mg/kg, po administered 1 hr prior to acetic acid challenge relative to control
Summary of the method: (§4)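 Albino mice of both sexes, 20–25 g, n = 6 per group. Doses of 30, 60 or 90 mg/kg were given orally as suspensions in 1% sodium CMC. 1 h later, 1% acetic acid in normal saline (10 mL/kg) was injected ip. Complete extension of either hind limb counted as a writhe. Counting started 5 min after injection and ran 30 min. Results are % inhibition = [1 − T/C] × 100 versus vehicle controls, mean ± SEM.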

[7] = system: Rattus norvegicus; test: Antipyretic activity against brewer's yeast-induced hyperthermia in Wistar rat assessed as change in rectal temperature at 30 mg/kg, po after 30 mins; summary of the method: as §3
[8] = system: Staphylococcus aureus; test: Antimicrobial activity against Staphylococcus aureus after 24 hrs by twofold serial dilution method; summary of the method: as §2
[9] = system: Rattus norvegicus; test: Antipyretic activity against brewer's yeast-induced hyperthermia in Wistar rat assessed as change in rectal temperature at 60 mg/kg, po after 150 mins; summary of the method: as §3
[10] = system: Rattus norvegicus; test: Antipyretic activity against brewer's yeast-induced hyperthermia in Wistar rat assessed as change in rectal temperature at 60 mg/kg, po after 60 mins; summary of the method: as §3
[11] = system: Mus musculus; test: Analgesic activity in albino mouse assessed as inhibition of acetic acid-induced writhing response at 60 mg/kg, po administered 1 hr prior to acetic acid challenge relative to control; summary of the method: as §4
[12] = system: Escherichia coli; test: Antimicrobial activity against Escherichia coli after 24 hrs by twofold serial dilution method; summary of the method: as §2
[13] = system: Klebsiella pneumoniae; test: Antimicrobial activity against Klebsiella pneumoniae after 24 hrs by twofold serial dilution method; summary of the method: as §2
[14] = system: Rattus norvegicus; test: Antipyretic activity against brewer's yeast-induced hyperthermia in Wistar rat assessed as change in rectal temperature at 60 mg/kg, po after 90 mins; summary of the method: as §3
[15] = system: Mus musculus; test: Analgesic activity in albino mouse assessed as inhibition of acetic acid-induced writhing response at 90 mg/kg, po administered 1 hr prior to acetic acid challenge relative to control; summary of the method: as §4
[16] = system: Rattus norvegicus; test: Antipyretic activity against brewer's yeast-induced hyperthermia in Wistar rat assessed as change in rectal temperature at 60 mg/kg, po after 120 mins; summary of the method: as §3
[17] = system: Candida albicans; test: Antimicrobial activity against Candida albicans after 72 to 96 hrs by twofold serial dilution method; summary of the method: as §1
[18] = system: Rattus norvegicus; test: Antipyretic activity against brewer's yeast-induced hyperthermia in Wistar rat assessed as change in rectal temperature at 60 mg/kg, po after 30 mins; summary of the method: as §3
[19] = system: Rhizopus; test: Antimicrobial activity against Rhizopus sp. after 72 to 96 hrs by twofold serial dilution method; summary of the method: as §1
[20] = system: Pseudomonas aeruginosa; test: Antimicrobial activity against Pseudomonas aeruginosa after 24 hrs by twofold serial dilution method; summary of the method: as §2
[21] = system: Aspergillus niger; test: Antimicrobial activity against Aspergillus niger after 72 to 96 hrs by twofold serial dilution method; summary of the method: as §1
[22] = system: Rattus norvegicus; test: Antipyretic activity against brewer's yeast-induced hyperthermia in Wistar rat assessed as change in rectal temperature at 30 mg/kg, po after 150 mins; summary of the method: as §3

SMILES	MIC [1] [µg/mL]	MIC [2] [µg/mL]	Activity [3] [°C]	Activity [4] [°C]	Activity [5] [°C]	inhibition in vivo at 30 mg/kg [6] [%]	Activity [7] [°C]	MIC [8] [µg/mL]	Activity [9] [°C]	Activity [10] [°C]	inhibition in vivo at 60 mg/kg [11] [%]	MIC [12] [µg/mL]	MIC [13] [µg/mL]	Activity [14] [°C]	inhibition in vivo at 90 mg/kg [15] [%]	Activity [16] [°C]	MIC [17] [µg/mL]	Activity [18] [°C]	MIC [19] [µg/mL]	MIC [20] [µg/mL]	further results
CC1C(=O)C(C)C(c2ccccc2)N(C(=O)CN2CCN(C)CC2)C1c1ccccc1 (configuration not stated)	50 (≈ 119 µM)	25 (≈ 59.6 µM)	38	38.95	38.85	17.4	38.11	50 (≈ 119 µM)	37.55	37.95	24.1	100 (≈ 238 µM)	12.5 (≈ 29.8 µM)	37.9	13.9	37.7	100 (≈ 238 µM)	38.1	50 (≈ 119 µM)	50 (≈ 119 µM)	MIC [21]: 50 µg/mL (≈ 119 µM); Activity [22]: 38.7 °C
CC1C(=O)CC(c2ccc(Cl)cc2)N(C(=O)CN2CCN(C)CC2)C1c1ccc(Cl)cc1 (configuration not stated)	50 (≈ 105 µM)	12.5 (≈ 26.3 µM)	37.96	37.89	37.7	49.2	37.05	50 (≈ 105 µM)	37.5	37.92	70.4	25 (≈ 52.7 µM)	25 (≈ 52.7 µM)	37.85	61.6	37.65	6.25 (≈ 13.2 µM)	37.95	12.5 (≈ 26.3 µM)	6.25 (≈ 13.2 µM)	MIC [21]: 25 µg/mL (≈ 52.7 µM); Activity [22]: 37.65 °C
CC1C(=O)C(C)C(c2ccc(Cl)cc2)N(C(=O)CN2CCN(C)CC2)C1c1ccc(Cl)cc1 (configuration not stated)	25 (≈ 51.2 µM)	50 (≈ 102 µM)	37.9	37.8	37.6	22.5	37.95	6.25 (≈ 12.8 µM)	37.3	37.85	36.5	12.5 (≈ 25.6 µM)	6.25 (≈ 12.8 µM)	37.75	38.9	37.55	12.5 (≈ 25.6 µM)	37.92	6.25 (≈ 12.8 µM)	12.5 (≈ 25.6 µM)	MIC [21]: 25 µg/mL (≈ 51.2 µM); Activity [22]: 37.4 °C
COc1ccc(C2CC(=O)C(C)C(c3ccc(OC)cc3)N2C(=O)CN2CCN(C)CC2)cc1 (configuration not stated)	50 (≈ 107 µM)	200 (≈ 430 µM)	37.8	37.6	37.5	48.2	37.9	100 (≈ 215 µM)	37.01	37.7	70.3	50 (≈ 107 µM)	100 (≈ 215 µM)	37.5	48	37.3	25 (≈ 53.7 µM)	37.85	50 (≈ 107 µM)	50 (≈ 107 µM)	MIC [21]: 100 µg/mL (≈ 215 µM); Activity [22]: 37.2 °C
CC(C)C1C(=O)CC(c2ccccc2)N(C(=O)CN2CCN(C)CC2)C1c1ccccc1 (configuration not stated)	100 (≈ 231 µM)	50 (≈ 115 µM)	38.1	38.01	38.96	5.6	38.15	200 (≈ 461 µM)	38.75	38.01	18.1	100 (≈ 231 µM)	200 (≈ 461 µM)	38.95	2.2	38.9	200 (≈ 461 µM)	38.05	50 (≈ 115 µM)	100 (≈ 231 µM)	MIC [21]: 100 µg/mL (≈ 231 µM); Activity [22]: 38.9 °C
Cc1ccc(C2C(C)C(=O)C(C)C(c3ccc(C)cc3)N2C(=O)CN2CCN(C)CC2)cc1 (configuration not stated)	12.5 (≈ 27.9 µM)	25 (≈ 55.9 µM)	38.02	37.95	37.9	42.6	38.11	50 (≈ 112 µM)	37.6	38.95	54.6	100 (≈ 223 µM)	12.5 (≈ 27.9 µM)	37.9	33.1	37.8	50 (≈ 112 µM)	38.01	25 (≈ 55.9 µM)	25 (≈ 55.9 µM)	MIC [21]: 12.5 µg/mL (≈ 27.9 µM); Activity [22]: 37.7 °C
